Results as given in ChEMBL document CHEMBL4190389, “Synthesis and activity of di- or trisubstituted N-(phenoxyalkyl)- or N-{2-[2-(phenoxy)ethoxy]ethyl}piperazine derivatives on the central nervous system” (Bioorg Med Chem Lett, 2018).
Active and inactive are the calls of the source. The calls are words filed in the database; no cut-off is given here.

What was measured:
[1] = target: T1, 5-hydroxytryptamine receptor 2A (Homo sapiens, UniProt P28223); experiment: biochemical; assay type: cell-based, HEK293
[2] = target: 5-hydroxytryptamine receptor 6 (Homo sapiens, UniProt P50406); experiment: Displacement of [3H]LSD from recombinant human 5-HT6 receptor expressed in CHO cells cell membranes after 60 mins by liquid scintillation counting method
[3] = target: 5-hydroxytryptamine receptor 7 (Homo sapiens, UniProt P34969); experiment: biochemical; assay type: cell-based, CHO
D(2) dopamine receptor [4] = target: T2, D(2) dopamine receptor (Homo sapiens, UniProt P14416); experiment: Displacement of [3H]methylspiperonee from recombinant human D2 receptor expressed in HEK293 cells cell membranes after 60 mins by liquid scintillation counting method
[5] = target: T3, Alpha-1A adrenergic receptor (Homo sapiens, UniProt P35348); experiment: Displacement of [3H]prazosin from recombinant human alpha1 adrenoceptor expressed in CHO cell membranes after 30 mins by liquid scintillation counting method
T3 sequence (P35348 whole entry): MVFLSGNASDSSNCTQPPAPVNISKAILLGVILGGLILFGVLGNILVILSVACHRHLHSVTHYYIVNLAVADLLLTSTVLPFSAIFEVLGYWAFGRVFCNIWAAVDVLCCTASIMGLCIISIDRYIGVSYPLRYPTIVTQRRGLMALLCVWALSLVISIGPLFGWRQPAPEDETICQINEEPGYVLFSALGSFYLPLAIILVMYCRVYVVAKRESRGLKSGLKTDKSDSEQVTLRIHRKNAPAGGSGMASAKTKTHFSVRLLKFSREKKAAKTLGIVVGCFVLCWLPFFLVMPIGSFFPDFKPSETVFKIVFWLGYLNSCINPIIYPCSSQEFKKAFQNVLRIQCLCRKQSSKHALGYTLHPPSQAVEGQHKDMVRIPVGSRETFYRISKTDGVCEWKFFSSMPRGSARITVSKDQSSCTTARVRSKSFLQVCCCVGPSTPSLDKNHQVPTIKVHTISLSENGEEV

Mus musculus [6] = experiment: Anticonvulsant activity in Albino Swiss CD-1 mouse assessed as protection against 50 Hz current-induced seizure at 45 mg/kg, ip; assay type: functional, organism-based
[7] = target: T1, 5-hydroxytryptamine receptor 2A; experiment: Antagonist activity at human 5-HT2A receptor expressed in CHO-K1 cells co-expressing Galpha16 assessed as decrease in serotonin calcium mobilization preincubated for 30 mins followed by serotonin challenge measured for 30 secs by aequorin-derived luminescence assay; assay type: functional, cell-based
Mus musculus [8] = experiment: Antidepressant-like activity in Albino Swiss CD-1 mouse assessed as immobility time at 5 mg/kg, ip administered 30 mins prior to test measured for last 4 mins of 6 mins observation by forced swim test (reference value: 153.9 to 201.9 secs); assay type: functional
Mus musculus [9] = experiment: Antidepressant-like activity in Albino Swiss CD-1 mouse assessed as immobility time at 10 mg/kg, ip administered 30 mins prior to test measured for last 4 mins of 6 mins observation by forced swim test (reference value: 153.9 to 201.9 secs); assay type: functional
Mus musculus [10] = experiment: Antidepressant-like activity in Albino Swiss CD-1 mouse assessed as immobility time at 20 mg/kg, ip administered 30 mins prior to test measured for last 4 mins of 6 mins observation by forced swim test (reference value: 153.9 to 201.9 secs); assay type: functional
Mus musculus [11] = experiment: Anxiolytic-like activity in Albino Swiss CD-1 mouse assessed as increase in number of punished crossings at 5 to 10 mg/kg, ip administered for 30 mins prior to test measured for 1 min by four-plate test; assay type: functional, organism-based
Summary of the method: (§1)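 Four-plate test in mice, i.p., 30 min before test; vehicle 0.9% NaCl; doses 1.25–10 mg/kg; number of punished crossings counted; mean ± SEM, n = 8–10 mice per group; ANOVA F statistics.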

Mus musculus [12] = experiment: Toxicity in Albino Swiss CD-1 mouse assessed as effect on locomotory activity at 5 to 10 mg/kg, ip administered for 30 mins prior to test measured for 1 min; assay type: organism-based; settings: in vivo
Summary of the method: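 Mice dosed i.p. 30 min before test; vehicle groups received 0.9% NaCl. Spontaneous locomotion scored as number of crossings during a 1-min session. Each dose compared with its own vehicle group by Student t-test; mean ± SEM, n = 8–10 mice per group.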

Mus musculus [13] = experiment: Anticonvulsant activity in Albino Swiss CD-1 mouse assessed as protection against 50 Hz current-induced seizure at 100 mg/kg, ip; assay type: functional, organism-based
Mus musculus [14] = experiment: Toxicity in Albino Swiss CD-1 mouse assessed as death at 30 to 100 mg/kg, ip; assay type: organism-based; settings: in vivo
Summary of the method: (§2)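 Deaths counted in mice during maximal electroshock (MES) seizure testing after i.p. dosing, 6 mice per dose (3 or 1 at some top doses); recorded as number dead/number tested alongside protection and rotarod motor impairment (10 rpm); untreated control group included.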

Mus musculus [15] = experiment: Anticonvulsant activity in ip dosed Albino Swiss CD-1 mouse assessed as dose required to protect against 50 Hz current-induced seizure; assay type: functional; settings: Swiss CD-1, ip
[16] = Neurotoxicity in ip dosed Albino Swiss CD-1 mouse assessed as minimum dose required to induce motor impairment treated 30 mins prior to test by rotarod test; assay type: toxicity, organism-based; settings: in vivo
[17] = Protection index, ratio of TD50 for motor impairment in ip dosed Swiss albino CD-1 mouse to ED50 for protection against 50 Hz current-induced seizures in ip dosed Swiss albino CD-1 mouse; assay type: toxicity, organism-based, Swiss CD-1; settings: in vivo, read-out: Ratio TD50/ED50
Mus musculus [18] = experiment: Neurotoxicity in Albino Swiss CD-1 mouse assessed as motor impairment at 100 mg/kg, ip treated 30 mins prior to test by rotarod test; assay type: toxicity, organism-based; settings: in vivo, 0.5 h
[19] = target: T4, 5-hydroxytryptamine receptor 1A (Homo sapiens) (UniProt P08908); experiment: Displacement of [3H]8-OH-DPAT from recombinant human 5-HT1A receptor expressed in HEK293 cell membranes at 10^-5 M after 60 mins by liquid scintillation counting method
T4 sequence (whole entry): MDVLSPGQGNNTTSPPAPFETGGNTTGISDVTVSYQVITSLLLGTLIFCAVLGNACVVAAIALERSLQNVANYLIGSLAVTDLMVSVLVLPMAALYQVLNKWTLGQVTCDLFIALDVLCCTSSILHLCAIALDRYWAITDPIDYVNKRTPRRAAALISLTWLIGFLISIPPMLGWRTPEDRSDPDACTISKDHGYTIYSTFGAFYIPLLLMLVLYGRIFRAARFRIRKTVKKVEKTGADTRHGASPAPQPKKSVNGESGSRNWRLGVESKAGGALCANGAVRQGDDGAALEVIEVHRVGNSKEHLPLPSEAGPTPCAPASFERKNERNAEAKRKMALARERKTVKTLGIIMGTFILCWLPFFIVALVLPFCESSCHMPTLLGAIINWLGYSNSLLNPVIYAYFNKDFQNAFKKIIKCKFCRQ

[20] = target: T5, 5-hydroxytryptamine receptor 1A (Homo sapiens, UniProt P08908); experiment: Displacement of [3H]8-OH-DPAT from recombinant human 5-HT1A receptor expressed in HEK293 cell membranes after 60 mins by liquid scintillation counting method
T5 sequence (P08908 whole entry): T4 sequence (whole entry)

[21] = target: T4, 5-hydroxytryptamine receptor 1A (Homo sapiens); experiment: Agonist activity at human 5-HT1A receptor expressed in CHO-K1 cells co-expressing Galpha16 assessed as increase in calcium mobilization measured for 30 secs by aequorin-derived luminescence assay relative to serotonin; assay type: functional, cell-based
[22] = target: T4, 5-hydroxytryptamine receptor 1A (Homo sapiens); experiment: Antagonist activity at human 5-HT1A receptor expressed in CHO-K1 cells co-expressing Galpha16 assessed as decrease in serotonin-induced calcium mobilization preincubated for 25 mins followed by serotonin challenge measured for 30 secs by aequorin-derived luminescence assay relative to control; assay type: functional, cell-based
[23] = target: T4, 5-hydroxytryptamine receptor 1A (Homo sapiens); experiment: (§3) Antagonist activity at human 5-HT1A receptor expressed in CHO-K1 cells co-expressing Galpha16 assessed as decrease in serotonin calcium mobilization preincubated for 25 mins followed by serotonin challenge measured for 30 secs by aequorin-derived luminescence assay; assay type: functional, cell-based
[24] = target: T5, 5-hydroxytryptamine receptor 1A; experiment: as §3; assay type: functional, cell-based
Mus musculus [25] = experiment: Anxiolytic-like activity in Albino Swiss CD-1 mouse assessed as increase in number of punished crossings at 10 mg/kg, ip administered for 30 mins prior to test measured for 1 min by four-plate test; assay type: functional, organism-based
Summary of the method: as §1

Mus musculus [26] = experiment: Toxicity in Albino Swiss CD-1 mouse assessed as death at 15 to 100 mg/kg, ip; assay type: organism-based; settings: in vivo
Summary of the method: as §2

Mus musculus [27] = experiment: Neurotoxicity in Albino Swiss CD-1 mouse assessed as motor impairment at 15 mg/kg, ip treated 30 mins prior to test by rotarod test; assay type: toxicity, organism-based; settings: in vivo, 0.5 h
Mus musculus [28] = experiment: Antiallodynic activity in STZ-induced Albino Swiss CD-1 mouse allodynia model assessed as increase in paw withdrawal latency time at 30 mg/kg, ip measured after 60 mins by Von Frey test; assay type: functional, organism-based
Mus musculus [29] = experiment: Antinociceptive activity in STZ-induced Albino Swiss CD-1 mouse model of thermal-induced nociception assessed as increase in latency to respond with hind paw lick or jumping at 30 mg/kg, ip measured after 60 mins by hot plate test; assay type: functional, organism-based
Mus musculus [30] = experiment: Antiallodynic activity in oxaliplatin-induced Albino Swiss CD-1 mouse allodynia model assessed as effect on hind paw licking at 30 mg/kg, ip measured after 60 mins by cold plate test; assay type: functional, organism-based
Mus musculus [31] = experiment: Antiallodynic activity in oxaliplatin-induced Albino Swiss CD-1 mouse allodynia model assessed as effect on shaking at 30 mg/kg, ip measured after 60 mins by cold plate test; assay type: functional, organism-based
Mus musculus [32] = experiment: Antiallodynic activity in oxaliplatin-induced Albino Swiss CD-1 mouse allodynia model assessed as effect on jumping at 30 mg/kg, ip measured after 60 mins by cold plate test; assay type: functional, organism-based
Mus musculus [33] = experiment: Antiallodynic activity in oxaliplatin-induced Albino Swiss CD-1 mouse allodynia model assessed as effect on decrease in abnormal movement at 30 mg/kg, ip measured after 60 mins by cold plate test; assay type: functional, organism-based
Mus musculus [34] = experiment: Anticonvulsant activity in Albino Swiss CD-1 mouse assessed as protection against 50 Hz current-induced seizure at 30 mg/kg, ip; assay type: functional, organism-based
Mus musculus [35] = experiment: Toxicity in Albino Swiss CD-1 mouse assessed as death at 100 mg/kg, ip; assay type: organism-based; settings: in vivo
Summary of the method: as §2

Mus musculus [36] = experiment: Toxicity in Albino Swiss CD-1 mouse assessed as death at 15 to 30 mg/kg, ip; assay type: organism-based; settings: in vivo
Summary of the method: as §2

Mus musculus [37] = experiment: Neurotoxicity in Albino Swiss CD-1 mouse assessed as motor impairment at 30 mg/kg, ip treated 30 mins prior to test by rotarod test; assay type: toxicity, organism-based; settings: in vivo, 0.5 h
D(2) dopamine receptor [38] = target: T2, D(2) dopamine receptor; experiment: Displacement of [3H]methylspiperonee from recombinant human D2 receptor expressed in HEK293 cell membranes at 10^-5 M after 60 mins by liquid scintillation counting method

T2 sequence (P14416 whole entry): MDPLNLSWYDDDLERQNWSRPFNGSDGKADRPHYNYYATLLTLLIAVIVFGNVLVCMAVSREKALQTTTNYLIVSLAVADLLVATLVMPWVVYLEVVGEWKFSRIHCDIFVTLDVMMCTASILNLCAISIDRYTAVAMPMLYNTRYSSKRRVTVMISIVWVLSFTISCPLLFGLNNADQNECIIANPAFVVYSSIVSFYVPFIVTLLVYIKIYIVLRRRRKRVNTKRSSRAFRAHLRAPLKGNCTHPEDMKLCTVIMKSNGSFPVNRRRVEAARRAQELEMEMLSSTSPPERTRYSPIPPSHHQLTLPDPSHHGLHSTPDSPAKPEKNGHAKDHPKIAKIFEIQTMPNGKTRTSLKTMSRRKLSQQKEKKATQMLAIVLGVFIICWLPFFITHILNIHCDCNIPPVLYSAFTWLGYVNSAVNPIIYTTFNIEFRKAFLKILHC
5-hydroxytryptamine receptor 7, sequence (P34969 whole entry): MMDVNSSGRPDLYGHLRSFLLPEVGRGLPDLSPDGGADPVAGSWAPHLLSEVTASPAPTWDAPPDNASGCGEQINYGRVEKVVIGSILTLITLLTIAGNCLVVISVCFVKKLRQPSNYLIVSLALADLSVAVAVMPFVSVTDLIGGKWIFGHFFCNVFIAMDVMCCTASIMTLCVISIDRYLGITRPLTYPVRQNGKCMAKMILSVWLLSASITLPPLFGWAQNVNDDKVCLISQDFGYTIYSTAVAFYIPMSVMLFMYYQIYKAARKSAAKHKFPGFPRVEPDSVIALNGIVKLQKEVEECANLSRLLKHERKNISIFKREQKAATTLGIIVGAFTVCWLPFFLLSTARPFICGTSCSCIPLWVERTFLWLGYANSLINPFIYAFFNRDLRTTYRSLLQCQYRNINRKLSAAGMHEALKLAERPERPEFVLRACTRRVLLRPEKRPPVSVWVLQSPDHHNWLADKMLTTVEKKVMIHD
5-hydroxytryptamine receptor 6, sequence (P50406 whole entry): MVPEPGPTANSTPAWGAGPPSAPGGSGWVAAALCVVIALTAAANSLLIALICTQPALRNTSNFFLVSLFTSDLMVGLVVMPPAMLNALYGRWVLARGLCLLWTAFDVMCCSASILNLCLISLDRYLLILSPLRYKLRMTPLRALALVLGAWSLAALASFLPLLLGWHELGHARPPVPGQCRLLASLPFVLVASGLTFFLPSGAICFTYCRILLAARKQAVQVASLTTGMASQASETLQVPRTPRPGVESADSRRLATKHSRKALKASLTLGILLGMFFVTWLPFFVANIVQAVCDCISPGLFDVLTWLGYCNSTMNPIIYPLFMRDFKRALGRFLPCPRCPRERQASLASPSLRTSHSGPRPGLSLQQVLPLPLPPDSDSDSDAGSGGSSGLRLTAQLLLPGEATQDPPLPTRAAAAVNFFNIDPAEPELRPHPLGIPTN
T1 sequence (P28223 whole entry): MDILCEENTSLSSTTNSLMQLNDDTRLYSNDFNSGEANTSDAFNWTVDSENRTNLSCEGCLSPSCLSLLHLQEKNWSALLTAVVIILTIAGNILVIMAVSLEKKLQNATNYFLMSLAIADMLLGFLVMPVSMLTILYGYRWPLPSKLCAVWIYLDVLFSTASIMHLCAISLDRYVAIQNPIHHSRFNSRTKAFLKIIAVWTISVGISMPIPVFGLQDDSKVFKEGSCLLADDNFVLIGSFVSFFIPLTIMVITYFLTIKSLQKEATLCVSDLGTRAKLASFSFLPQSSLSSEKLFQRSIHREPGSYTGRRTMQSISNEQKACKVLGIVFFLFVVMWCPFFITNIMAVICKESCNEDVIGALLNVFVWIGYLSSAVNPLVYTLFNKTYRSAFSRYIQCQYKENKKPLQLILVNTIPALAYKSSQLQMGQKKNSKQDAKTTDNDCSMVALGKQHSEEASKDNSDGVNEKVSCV

SMILES	Ki [1] [µM]	Ki [2] [µM]	Ki [3] [µM]	Ki (D(2) dopamine receptor [4]) [µM]	Ki [5] [µM]	Time (Mus musculus [8]) [s]	Time (Mus musculus [9]) [s]	Time (Mus musculus [10]) [s]	Activity (Mus musculus [12])	Activity (Mus musculus [13])	ED50 (Mus musculus [15]) [mg/kg]	TD50 at 0.5 h [16] [mg/kg]	selectivity ratio [17]	Ki [20] [µM]	Emax [21] [%]	Emax [22] [%]	Kb [23] [µM]	IC50 [24] [µM]	further results
Cc1cccc(OCCOCCN2CCN(CCc3ccccc3)CC2)c1C.Cl.Cl	0.22	0.2	0.388	1.21	0.036	157.6	161.1	162.1	Non-Toxic	Active	22.2	35.5	1.6	–	–	–	–	–	Activity (Mus musculus [6]): Active; IC50 [7]: 6.97 µM; Activity (Mus musculus [11]): inactive; Activity (Mus musculus [14]): Non-Toxic; Activity (Mus musculus [18]): Toxic; inhibition [19]: inactive
COc1ccc(N2CCN(CCCOc3c(C)cc(C)cc3C)CC2)cc1.Cl.Cl	0.772	> 5	3.03	4.96	2.12	179.9	202	183.9	Non-Toxic	Active	23.5	67.9	2.89	0.146	1	8	0.146	0.595	Activity (Mus musculus [25]): Active; Activity (Mus musculus [26]): Non-Toxic; Activity (Mus musculus [27]): Non-Toxic; Activity (Mus musculus [28]): Active; Activity (Mus musculus [29]): inactive; Activity (Mus musculus [30]): inactive; Activity (Mus musculus [31]): inactive; Activity (Mus musculus [32]): inactive; Activity (Mus musculus [33]): inactive
Cc1cc(C)c(OCCOCCN2CCN(CCc3ccccc3)CC2)c(C)c1.Cl.Cl	2.81	2.15	1.05	–	0.772	170.5	173.8	178.4	Non-Toxic	–	18	53.3	2.96	0.552	10	45	0.291	1.18	Activity (Mus musculus [34]): Active; Activity (Mus musculus [35]): Toxic; Activity (Mus musculus [36]): Non-Toxic; Activity (Mus musculus [37]): Non-Toxic; inhibition (D(2) dopamine receptor [38]): inactive
